# Published values collected from several papers.
# Compare with care: the assays were run in different laboratories.
# FLT3 N841I: Receptor-type tyrosine-protein kinase FLT3 (FLT3, Homo sapiens, UniProt P36888, N841I)
# FLT3 autoinhibited: Receptor-type tyrosine-protein kinase FLT3, autoinhibited (FLT3, Homo sapiens, UniProt P36888)
# FLT3: Receptor-type tyrosine-protein kinase FLT3 (FLT3, Homo sapiens, UniProt P36888)
# FLT3 D835V/ITD: Receptor-type tyrosine-protein kinase FLT3 (FLT3, Homo sapiens, UniProt P36888, D835V/ITD)
# FLT3 K663Q: Receptor-type tyrosine-protein kinase FLT3 (FLT3, Homo sapiens, UniProt P36888, K663Q)
# FLT3 D835Y: Receptor-type tyrosine-protein kinase FLT3 (FLT3, Homo sapiens, UniProt P36888, D835Y)
# FLT3 R834Q: Receptor-type tyrosine-protein kinase FLT3 (FLT3, Homo sapiens, UniProt P36888, R834Q)
# FLT3 D835H: Receptor-type tyrosine-protein kinase FLT3 (FLT3, Homo sapiens, UniProt P36888, D835H)
# FLT3 D835V: Receptor-type tyrosine-protein kinase FLT3 (FLT3, Homo sapiens, UniProt P36888, D835V)
SMILES,target,test,setting,remaining binding
CCN1CCN(Cc2ccc(C(=O)Nc3ccc(C)c(Oc4ccc5c(c4)CC(=O)N5)c3)cc2C(F)(F)F)CC1,FLT3 N841I,"binding, competition with immobilised ligand",1 µM,81%
C=CC(=O)N1CCC(C(=O)NCC(=O)N2CCN(c3nc(-c4cnc(N)nc4C(F)F)nc(N4CCOCC4)n3)CC2)CC1,FLT3 autoinhibited,"binding, competition with immobilised ligand",1 µM,99%
Nc1ncc2c(n1)-c1c([nH]c3ccc(C#CC4CC4)cc13)CCCC2,FLT3,"binding, competition with immobilised ligand",1 µM,96%
CN(C)C(=O)Cn1cc(-c2nc(C3(c4ccc(-c5cnc(N)nc5)cc4)CC3)no2)cn1,FLT3 D835V/ITD,"cell-free assay, competition with immobilised ligand",1 µM,89%
CN(c1nccc(-c2cnn3ncccc23)n1)C1CC1,FLT3 K663Q,binding,1 µM,83%
O=C1NC(c2ccccn2)Sc2ccccc21 (centres unmarked),FLT3 K663Q,"cell-free assay, competition with immobilised ligand",1 µM,82%
F[C@@H]1CCN(c2nccc(-c3cnn4ncccc34)n2)C1,FLT3 autoinhibited,binding,1 µM,100%
FC(F)(F)c1ccc2c(c1)nc(-c1cccnc1)n2C1CC1,FLT3,"cell-free assay, competition with immobilised ligand",1 µM,93%
CNC(=O)[C@@H]1CC[C@@H](n2c(-c3ccc4cnccc4c3)nc3ccc(C(=O)NCc4cccc(C(N)=O)c4)cc32)C1,FLT3 D835Y,"binding, competition with immobilised ligand",1 µM,100%
O=C(O)[C@H]1[C@H](Cn2nnc3ccccc3c2=O)CC[C@@H]1C(=O)c1ccc(OCCC2CCOCC2)cc1,FLT3 R834Q,"cell-free assay, competition with immobilised ligand",1 µM,96%
O=C(NCCCN1CCOCC1)c1ccc(Nc2nccc(-c3cc4ccccc4s3)n2)cc1,FLT3 D835V/ITD,"binding, competition with immobilised ligand",1 µM,12%
COc1ncc2cc3ccccc3nc2c1C#N,FLT3 D835H,"cell-free assay, competition with immobilised ligand",5 µM,89%
C[C@@H](c1ccc(-n2cnc3c(N)ncnc32)cc1)N1CCc2nn(C)c(Cc3ccccc3)c2C1=O,FLT3 autoinhibited,"binding, competition with immobilised ligand",0.1 µM,84%
NS(=O)(=O)c1cc(NC(=O)C2(c3ccccc3Cl)CC2)ccc1Oc1cccc(Cl)c1,"Receptor-type tyrosine-protein kinase FLT3 (FLT3, Homo sapiens, UniProt P36888, F691L/ITD)","cell-free assay, competition with immobilised ligand",1 µM,100%
FC(F)(F)Oc1cccc(-c2cnc3ccc(-c4ccncc4)nn23)c1,FLT3,"cell-free assay, competition with immobilised ligand",5 µM,3.6%
CN(CCCC(F)(F)F)c1nccc(-c2cnn3ncccc23)n1,FLT3 K663Q,binding,1 µM,88%
O=C(c1ccc(Nc2ncc(Cl)c(-c3ccc(Cl)s3)n2)cc1)N1CCC(N2CCCC2)CC1,FLT3 D835H,"binding, competition with immobilised ligand",1 µM,2.3%
COc1cnc(Nc2cccc(S(N)(=O)=O)c2)nc1N1CCN(c2ccccc2)C(=O)C1,FLT3 D835H,"binding, competition with immobilised ligand",1 µM,93%
O=C(NCCCN1CCOCC1)c1ccc(Nc2ncc(Cl)c(-c3ccc(Cl)s3)n2)cc1,FLT3 K663Q,"binding, competition with immobilised ligand",1 µM,2%
N#Cc1ccccc1CSc1nnc2c(n1)[nH]c1ccccc12,FLT3,"binding, competition with immobilised ligand",10 µM,84%
CC1CCCN1c1nccc(-c2cnn3ncccc23)n1 (centres unmarked),FLT3 D835Y,binding,1 µM,100%
O=C(NCC1CCOCC1)c1n[nH]cc1NC(=O)c1c(F)cccc1F,FLT3 N841I,"binding, competition with immobilised ligand",1 µM,100%
c1cncc(-c2cccc(Nc3nccc(NC4CCCCC4)n3)c2)c1,FLT3 D835Y,"binding, competition with immobilised ligand",10 µM,1.4%
O=C(c1ccc(Nc2nccc(-c3cc4ccccc4s3)n2)cc1)N1CCC(N2CCCC2)CC1,FLT3 D835V,"binding, competition with immobilised ligand",1 µM,3.1%
CN1CCN(c2ccc(Nc3nccc(-c4cccc([N+](=O)[O-])c4)n3)cc2C(F)(F)F)CC1,FLT3 D835H,binding,10 µM,1.1%
CN(C)c1ncnc(-c2ccc3nc(Nc4cc(CN5CCN(C(=O)CC(F)(F)F)CC5)ccn4)[nH]c3c2)c1Cl,FLT3 D835H,"cell-free assay, competition with immobilised ligand",1 µM,42%
N[C@H]1CCN(c2nccc(-c3cnn4ncccc34)n2)C1,FLT3 D835V,binding,1 µM,61%
Cc1cnc(Nc2ccc(C(=O)N3CCC(N4CCCC4)CC3)cc2)nc1-c1cc2ccccc2s1,FLT3 N841I,"binding, competition with immobilised ligand",1 µM,0%
O=C(Nc1c[nH]nc1C(=O)NC1CCNCC1)c1cc(F)cc(F)c1,FLT3 D835Y,"binding, competition with immobilised ligand",1 µM,89%
CN1CCN(c2ccc(Nc3nccc(-c4ccccc4)n3)cc2C(F)(F)F)CC1,FLT3 D835Y,binding,10 µM,1.3%
COc1ccc2cc(OCC3(C(=O)O)CN(C(=O)c4ccc(F)cc4)C3)ccc2c1,FLT3 R834Q,"cell-free assay, competition with immobilised ligand",1 µM,100%
COc1ccnn2ncc(-c3ccnc(N(C)C)n3)c12,FLT3 R834Q,binding,1 µM,87%
COc1cnc(Nc2cccc(S(N)(=O)=O)c2)nc1N1CCN(c2ccccc2)CC1,FLT3 D835V,"binding, competition with immobilised ligand",1 µM,49%
CN(C)c1nccc(-c2cnn3ncccc23)n1,FLT3 D835Y,binding,1 µM,100%
CC1=C(C#N)C(c2ccc3c(c2)c(NC(=O)c2ccccc2C)nn3C)C(C#N)=C(C)N1,FLT3 N841I,"cell-free assay, competition with immobilised ligand",1 µM,74%
